# E-selectin induc – induces E-selectin expression in human endothelial cells; activation, % at 7.58 µM; 0.37% of 260,000 active; P16581; HUVEC E-selectin immunofluorescence imaging; normalized: neutral wells 0, TNF-alpha wells 100;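 active means mean E-selectin-positive cell signal at least 10% of the positive control, reached in at least 60% of replicates, without over 20% cell loss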
# Target sequence (P16581 whole entry, looked up): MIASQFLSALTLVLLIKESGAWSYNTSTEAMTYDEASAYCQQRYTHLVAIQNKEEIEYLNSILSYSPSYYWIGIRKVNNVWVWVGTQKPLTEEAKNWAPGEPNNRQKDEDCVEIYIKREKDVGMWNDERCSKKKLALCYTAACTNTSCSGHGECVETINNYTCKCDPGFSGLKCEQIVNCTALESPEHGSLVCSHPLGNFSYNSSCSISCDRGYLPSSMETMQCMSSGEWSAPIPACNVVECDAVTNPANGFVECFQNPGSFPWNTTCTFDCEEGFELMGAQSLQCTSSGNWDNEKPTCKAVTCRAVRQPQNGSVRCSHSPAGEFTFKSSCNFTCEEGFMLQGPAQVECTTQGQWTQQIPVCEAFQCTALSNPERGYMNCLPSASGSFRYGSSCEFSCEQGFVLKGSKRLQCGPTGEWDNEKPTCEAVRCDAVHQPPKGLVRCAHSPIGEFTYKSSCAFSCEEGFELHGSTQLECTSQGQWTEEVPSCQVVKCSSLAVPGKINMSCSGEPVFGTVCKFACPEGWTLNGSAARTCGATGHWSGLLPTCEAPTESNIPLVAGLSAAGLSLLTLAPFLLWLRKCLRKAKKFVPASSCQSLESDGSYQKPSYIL
#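 material = human umbilical vein endothelial cells (HUVEC), E-selectin induction | quantity = 3,000 cells/well | medium = EGM-2 growth medium on 0.1% gelatin-coated wells | technique = immunofluorescence imaging | read-out basis = % PE-positive cells | control set = TNF-alpha positive control, DMSO neutral control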
# Xi reactivation – reactivates the inactive X chromosome in mouse fibroblasts. XiGFP mouse fibroblasts, % GFP-positive cells imaging, 3 d; cells co-treated with 5-aza-dC sensitizer; scaled so ellipticine positive control = 100%. AID 743238. activation, % at 7.58 µM. 0.055% of 360,000 active;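 active means mean normalized replicate activation at least 10% and every replicate at or above 10%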;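 further: 0% = median of on-plate neutral control wells and 100% = ellipticine 6 µM median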
#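 Material: XiGFP fibroblasts, SV40-immortalized. Buffer or medium: DMEM plus 5-aza-dC sensitizer. Compound: single concentration per compound, delivered by pin transfer. Times: 3 days compound exposure. Controls: ellipticine 6 µM.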
# * marks the source's active call; other numbers are inactive results; . = no result shown. The entries come from a sample that favours hits as a whole.
SMILES,E-selectin induc,Xi reactivation
COc1ccc(Cc2noc(CN(C)CCc3ccccc3)n2)cc1OC,.,0
CCCC#Cc1ccc2c(c1)O[C@H](CN(C)C(=O)Nc1ccccc1F)[C@@H](C)CN([C@@H](C)CO)S2(=O)=O,1,0
Cc1noc(C)c1S(=O)(=O)Nc1ccc2c(c1)C(=O)N([C@@H](C)CO)C[C@@H](C)[C@@H](CN(C)Cc1ccc3c(c1)OCO3)O2,33*,-1
Cc1cccc(NC(=O)/C=C/c2ccc([N+](=O)[O-])s2)c1,-2,81*
COc1ccc2c3c(n(C)c2c1)[C@@H](CO)N(C(=O)C1CCCC1)CC31CCN(Cc2cccc(F)c2)CC1,0,1
O=C(C[C@@H]1CC[C@@H]2[C@H](COC[C@H](O)CN2Cc2cccc(-c3ccncc3)c2)O1)N1CCN(c2ccccc2)CC1,0,3
CC[n+]1c(/C=C/c2c[nH]c3ccccc23)ccc2cc(C)ccc21,.,103*
C[C@@H]1CN([C@H](C)CO)C(=O)c2cc(NC(=O)Cn3cnnn3)ccc2O[C@@H]1CN(C)Cc1ccc(Oc2ccccc2)cc1,88*,0
COc1cc(CCC(=O)OCC(=O)Nc2ccccc2C#N)cc(OC)c1OC,458*,0
CC(C)n1c(SCc2ccccc2F)nc2c1c(=O)n(C)c(=O)n2C,.,0
COc1cc2c3nnc(-c4ccc(F)cc4)c-3cn(Cc3ccccc3F)c2cc1OC,.,114*
COc1cccc(Cn2nc3c4cc(F)ccc4n(Cc4ccc(F)cc4)cc-3c2=O)c1,0,0
CCCC(=O)Nc1ccc2c(c1)C(=O)N(C)[C@H]1CC[C@H](CC(=O)OC)O[C@@H]1CO2,0,0
Cc1ccc(C(NC(=O)Nc2ccccn2)C(Cl)(Cl)Cl)cc1F (centres undefined),42*,1
NC(=O)c1c(NC(=O)c2c(F)cccc2F)sc2c1CCN(Cc1ccccc1)C2,3,0
C[C@@H]1CN([C@@H](C)CO)C(=O)Cc2cc(NC(=O)Nc3ccc(F)cc3)ccc2O[C@@H]1CN(C)Cc1ccc(C(=O)O)cc1,80*,0
C[C@@H]1CN([C@H](C)CO)C(=O)c2cccc(NS(=O)(=O)c3ccccc3)c2O[C@@H]1CN(C)S(=O)(=O)c1cccs1,0,-1
COc1cc(/C=C/C(=O)CC(=O)/C=C/c2ccc(O)c(OC)c2)ccc1O,0,0
CCc1ccc(-n2c(=S)sc3c(=O)n(-c4ccccc4C)c(SCC(=O)O)nc32)cc1,60*,0
COCC(=O)N1C[C@@H]2[C@H](c3ccccc31)[C@@H](CO)N2Cc1ccccc1F,1,0
CC(C)c1ccc(NC(=O)CCCN2C(=O)NC(C)(C)C2=O)cc1,0,0
COc1ncnc(OC)c1S(=O)(=O)NCc1ccccc1,50*,0
O=C(NC1CCCC1)[C@@H]1[C@@H](CO)[C@@H]2Cn3c(ccc(C4=CCCC4)c3=O)[C@H]1N2CC1CC1,0,0
CO[C@@H]1CC[C@@H]2CCOc3ccc(C#N)cc3C(=O)N(C)CCCC(=O)N(C)C[C@H]1O2,0,0
CC(=O)N(C)C[C@@H]1Oc2ncc(C#CC3(O)CCCC3)cc2C(=O)N([C@@H](C)CO)C[C@H]1C,0,0
SMILES,E-selectin induc,Xi reactivation
O=C(COC(=O)c1ccc(-c2ccc([N+](=O)[O-])cc2)o1)NC(=O)NC1CCCCC1,0,0
COc1ccc(S(=O)(=O)N(C)C[C@H]2Oc3ccc(NS(=O)(=O)c4c(C)noc4C)cc3C(=O)N([C@H](C)CO)C[C@@H]2C)cc1,1,-1
COc1ccc(CNC(=O)C(OC(=O)c2nsc(Cl)c2Cl)C(C)C)cc1 (centres undefined),-5,0
COc1ccc([C@H]2CC(=O)C=C(c3ccc(OC(F)(F)F)cc3)C2)cc1,0,0
O=[N+]([O-])c1ccc(Nc2ccccc2)c2nonc12,-2,0
COc1ccc(NC(=O)N(C)C[C@H]2Oc3c(NC(=O)c4ccncc4)cccc3C(=O)N([C@@H](C)CO)C[C@@H]2C)cc1,0,-1
C[C@H]1CN([C@@H](C)CO)C(=O)c2cc(NC(=O)CCCCCC(=O)Nc3ccccc3N)ccc2O[C@@H]1CN(C)C(=O)Nc1ccc2c(c1)OCO2,3,0
CCn1c(Cl)c(C=O)s/c1=N\S(=O)(=O)c1ccccc1,.,35*
O=C(c1ccc(F)cc1)N1CC[C@@H]2[C@H]1c1cc(C3=CCCCC3)ccc1N[C@@H]2CO,1,0
C[C@H](CO)N1C[C@H](C)[C@@H](CN(C)C(=O)Nc2ccc(F)cc2)Oc2ccc(NS(=O)(=O)c3ccc(F)cc3)cc2CC1=O,0,0
O=c1oc2ccccc2cc1-c1nc2c(s1)CCc1ccccc1-2,.,0
CC(C)NC(=O)Nc1ccc2c(c1)CC(=O)N([C@H](C)CO)C[C@H](C)[C@@H](CN(C)Cc1ccc(C(=O)O)cc1)O2,39*,0
COc1ccccc1CCC(=O)N1CCC(n2nccc2NC(=O)CC(C)C)CC1,0,0
CN(C)c1ccc(C=c2c3ccccc3n3c2c2c([n+]3C)CCCC2)cc1,68*,0
C[C@H]1CN([C@@H](C)CO)S(=O)(=O)c2ccc(C#CC3(O)CCCC3)cc2O[C@H]1CN(C)C(=O)Cc1ccncc1,0,0
CCOc1ccccc1NC(=O)N1CCC(NC(=O)c2cccc(C)c2)CC1,0,.
COc1ccc(NC(=O)Nc2cccc3c2O[C@H](CN(C)Cc2ccc(C(=O)Nc4ccccc4N)cc2)[C@H](C)CN([C@H](C)CO)C3=O)cc1,34*,-1
CC(=NNc1nc2ccccc2o1)c1ncccn1,0,0
O=C(CSc1ncccn1)NC1CCCC1,0,0
COc1ccc2c3c(n(C)c2c1)[C@H](CO)N(CC1CC1)CC31CCN(Cc2ccc(F)cc2)CC1,0,0
C[C@@H]1CN([C@H](C)CO)C(=O)Cc2cc(NS(=O)(=O)c3ccc(Cl)cc3)ccc2O[C@H]1CN(C)C(=O)NC1CCCCC1,3,-1
CCCN1C[C@H](C)[C@@H](OC)CN(C)C(=O)c2cc(NC(=O)NC3CCCC3)ccc2OC[C@@H]1C,0,0
CC(=O)N1CC2(C1)[C@H](c1ccccc1)[C@@H](CO)N2CC1CCOCC1,0,0
CCCN1C[C@H](C)[C@@H](OC)CN(C)C(=O)c2ccc(NC(=O)C3CCC3)cc2OC[C@H]1C,0,0
CCCCN1C(=O)/C(=C/C=C2\SCCN2C)SC1=S,38*,0
O=C(C[C@H]1C=C[C@H](NC(=O)c2ccccc2)[C@@H](CO)O1)NCc1ccncn1,-3,-1
COc1ccc(CN(C)C[C@H]2Oc3ccc(NC(=O)Nc4c(C)noc4C)cc3CC(=O)N([C@H](C)CO)C[C@H]2C)cc1,-7,0
CNc1ccccc1C(C)(C)c1cc(-c2cc(C)cc(C)c2)no1,.,0
C[C@H](CO)N1C[C@H](C)[C@H](CN(C)Cc2ccc(C(=O)Nc3ccccc3N)cc2)Oc2ccc(NS(=O)(=O)c3cccs3)cc2CC1=O,59*,0
N=C1C=CC(=C(c2ccc(N)cc2)c2ccc(N)cc2)C=C1,39*,0

# Source: PubChem BioAssay
